We go through eight compounds from PMC10580023 (RSC Advances, 2023).

Structures are written as SMILES.

What all share (type): cell-based
Series [1] has as its system RAW 264.7 cells. The series can be described thus: Intracellular ROS by DCFH-DA probe in LPS-stimulated macrophages. Particulars: Mus musculus, RAW264.7, read-out: ROS inhibition rate. The method, boiled down: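 RAW 264.7 macrophages (DMEM/10% FBS, 37 °C, 5% CO₂) pre-treated with test compound for 24 h, then stimulated with LPS 1 μg mL⁻¹ for 4 h. Cells harvested, loaded with DCFH-DA for 30 min at 37 °C in the dark, and washed three times with PBS. DCF fluorescence read on a multimode imaging reader and […]. Mean ± SD of three independent experiments.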

The subject of series [2] is RAW 264.7 cells. The series can be described thus: TNF-α secretion by ELISA in LPS-stimulated macrophages. Particulars: pre-treatment 24 h, then LPS 1 μg mL^−1 for 4 h; ELISA of supernatant. (ELISA stands for enzyme-linked immunosorbent assay.)
Series [3] has as its system RAW 264.7 cells. As to the kind of experiment: CCK-8 cell viability. In a few lines:
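Mouse RAW 264.7 macrophages (passage ≤30) grown in DMEM with 10% FBS and 1% antibiotic-antimycotic at 37 °C under 5% CO₂. Seeded at 10⁵ per well and left overnight. Exposed to test compound at 0–200 μM for 24 h. Viability read with a CCK-8 kit as % cell viability; IC50 calculated by curve fitting. Mean ± SD of three independent experiments.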

For series [4], the system named is RAW 264.7 cells. The series can be described thus: IL-6 secretion by ELISA in LPS-stimulated macrophages. Particulars: pre-treatment 24 h, then LPS 1 μg mL^−1 for 4 h; ELISA of supernatant. In a few lines:
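RAW 264.7 macrophages (within passage 30) grown in DMEM with 10% FBS and 1% antibiotic-antimycotic at 37 °C, 5% CO2. Test compound at 25, 50 and 100 μM (legend: 0, 25, 50 μM) for 24 h, then LPS 1 μg mL⁻¹ for 4 h. Supernatant IL-6 measured by commercial ELISA kit. Three independent experiments, mean ± SD, compared with the LPS group.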

As a reminder, the inhibition is the change of the read-out against control, counted positive when it falls. As for `C=C(C[C@@H]1CCOc2ccc(C)cc21)c1ccccc1` [3ac], in series [1], the inhibition at 25 µM was -24% and the inhibition at 50 µM was determined as 23%. The “Prevention of LPS-induced TNF-α secretion” value in series [2] was “no effect”.

As to `C=C(C[C@@H]1CCOc2ccccc21)c1ccc(C)cc1` [3aj], the “Cytotoxicity (in words)” value in series [3] is on record as “little cytotoxicity”. The “Prevention of LPS-induced IL-6 secretion” value in series [4] was “able to prevent LPS-induced IL-6 secretion”.

For the compound `C=C(C[C@@H]1CCOc2ccccc21)c1ccc(Cl)cc1` [3al], the “Prevention of LPS-induced IL-6 secretion” value in series [4] is “able to prevent LPS-induced IL-6 secretion”.

On to `C=C(C[C@@H]1CCOc2ccccc21)c1ccccc1C` [3am], for which the inhibition at 50 µM in series [1] is 29%.

As for `C=C(C[C@@H]1CCSc2ccc(OC)cc21)c1ccccc1` [3aw], the “Prevention of LPS-induced IL-6 secretion” value in series [4] is given as “able to prevent LPS-induced IL-6 secretion”.

On to `C=C(C[C@@H]1CCSc2ccc(C)cc21)c1ccccc1` [3ax], for which, in series [1], the inhibition at 25 µM is 32% and the inhibition at 50 µM amounted to 49%. Moreover, in series [2], the “Prevention of LPS-induced TNF-α secretion” value is “no effect”.

For the compound `C=C(C[C@@H]1CCSc2ccccc21)c1ccccc1C` [3bd], in series [1], the inhibition at 50 µM turned out to be 52%.

For `Cc1c(C)c2c(c(C)c1O)CCC(C)(C(=O)O)O2` (centres unmarked) [Trolox, reference compound], in series [1], the inhibition at 25 µM was -3% and the inhibition at 50 µM was 20%.
